The record followed here is ChEMBL document CHEMBL1155904, “Synthesis and evaluation of heteroaryl-ketone derivatives as a novel class of VEGFR-2 inhibitors” (Bioorg Med Chem Lett, 2008).

Common to all, as to type: ADME, organism-based
Conditions in all cases: read-out: Drug uptake

The nature of data set [1]: Plasma concentration in mouse at 30 mg/kg, ip after 1 hr. More on the design: dose 30 mg/kg, route intraperitoneal. In short, it runs like this: (§1)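 Mice dosed intraperitoneally at 30 mg/kg in a vehicle of 5% ethanol, 5% Tween-80, 5% PEG400 and 85% PBS. Plasma drug concentration measured at set times after injection.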
Data set [2] is described as follows: Plasma concentration in mouse at 30 mg/kg, po after 1 hr. More on the design: dose 30 mg/kg, route oral.
Data set [3] in a line: Plasma concentration in mouse at 30 mg/kg, ip after 4 hrs. Details: dose 30 mg/kg, route intraperitoneal. In short, it runs like this:
as §1

Structures are written as SMILES.

Take `O=C(c1ccccc1NCc1ccc2ncccc2c1)c1n[nH]c2ccccc12`: the concentration at 1 h in data set [1] was 2400 nM; in data set [2] it was 1800 nM.
On to `Cc1ccc2c(c1)c(C(=O)c1ccccc1NCc1ccc3ncccc3c1)cn2C`, for which the concentration at 1 h in data set [1] is 2900 nM; in data set [2] it was 1800 nM. Also, the concentration at 4 h in data set [3] was 1100 nM.
